Assays:
[1] = In vitro glutathione peroxidase activity at 2*10e-7M using tert-butyl hydroperoxide, activity given in percentage of ebselen''s activity; format: functional
[2] = Inhibition of spontaneous lipid peroxidation at 10e-5 M in rat brain homogenate
[3] = In vitro glutathione peroxidase activity at 2*10e-7M using hydrogen peroxide, activity given in percentage of ebselen''s activity; format: functional
[4] = Inhibition of [Fe(2+)]/ascorbate-induced lipid peroxidation at 10e-5 M in rat brain homogenate
Rattus norvegicus [5] = assay: Tested for acute anti-inflammatory activity of the antirat serum-induced edema in rats at dose of 30 mg/kg at time interval- 0.5 hr; format: functional
Method in brief: (§1)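 Fasted Wistar rats (200–240 g), six per group, receive drug orally in 2% gelatin. One hour later, 0.1 mL rabbit antirat serum is injected subplantar into the hind paw. Paw volume is measured by water plethysmometry at injection and at 0.5, 1, 2, 3 and 4 h. Results are percent inhibition of swelling versus vehicle-treated rats.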

Rattus norvegicus [6] = assay: Tested for acute anti-inflammatory activity of the antirat serum-induced edema in rats at dose of 3 mg/kg at time interval- 2 hr; format: functional; method in brief: as §1
Rattus norvegicus [7] = assay: Tested for acute anti-inflammatory activity of carrageenan-induced foot edema in rats at dose of 30 mg/kg at time interval- 2 hr; format: functional
Method in brief: as §1, with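 “2% carrageenan in […]” for “rabbit antirat serum”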

Rattus norvegicus [8] = assay: Tested for acute anti-inflammatory activity of the antirat serum-induced edema in rats at dose of 30 mg/kg at time interval- 4 hr; format: functional; method in brief: as §1
Rattus norvegicus [9] = assay: Tested for acute anti-inflammatory activity of carrageenan-induced foot edema in rats at dose of 3 mg/kg at time interval- 4 hr; format: functional
Method in brief: as §1, with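 “2% carrageenan in […]” for “rabbit antirat serum”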

Rattus norvegicus [10] = assay: Tested for acute anti-inflammatory activity of the antirat serum-induced edema in rats at dose of 100 mg/kg at time interval- 2 hr; format: functional; method in brief: as §1
Rattus norvegicus [11] = assay: Tested for acute anti-inflammatory activity of carrageenan-induced foot edema in rats at dose of 100 mg/kg at time interval- 0.5 hr; format: functional
Method in brief: as §1, with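 “2% carrageenan in […]” for “rabbit antirat serum”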

Rattus norvegicus [12] = assay: Tested for acute anti-inflammatory activity of the antirat serum-induced edema in rats at dose of 100 mg/kg at time interval- 3h; format: functional; method in brief: as §1
Rattus norvegicus [13] = assay: Tested for acute anti-inflammatory activity of carrageenan-induced foot edema in rats at dose of 30 mg/kg at time interval- 1 hr; format: functional
Method in brief: as §1, with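 “2% carrageenan in […]” for “rabbit antirat serum”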

Rattus norvegicus [14] = assay: Tested for acute anti-inflammatory activity of the antirat serum-induced edema in rats at dose of 100 mg/kg at time interval- 0.5 hr; format: functional; method in brief: as §1
Rattus norvegicus [15] = assay: Tested for acute anti-inflammatory activity of the antirat serum-induced edema in rats at dose of 30 mg/kg at time interval- 3h; format: functional; method in brief: as §1
Rattus norvegicus [16] = assay: Tested for acute anti-inflammatory activity of the antirat serum-induced edema in rats at dose of 3 mg/kg at time interval- 1 hr; format: functional; method in brief: as §1
Rattus norvegicus [17] = assay: Tested for acute anti-inflammatory activity of the antirat serum-induced edema in rats at dose of 3 mg/kg at time interval- 3h; format: functional; method in brief: as §1
Rattus norvegicus [18] = assay: Tested for acute anti-inflammatory activity of the antirat serum-induced edema in rats at dose of 100 mg/kg at time interval- 4 hr; format: functional; method in brief: as §1
Rattus norvegicus [19] = assay: Tested for acute anti-inflammatory activity of carrageenan-induced foot edema in rats at dose of 100 mg/kg at time interval- 2 hr; format: functional
Method in brief: as §1, with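 “2% carrageenan in […]” for “rabbit antirat serum”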

Rattus norvegicus [20] = assay: Tested for acute anti-inflammatory activity of the antirat serum-induced edema in rats at dose of 30 mg/kg at time interval- 2 hr; format: functional; method in brief: as §1
Rattus norvegicus [21] = assay: Tested for acute anti-inflammatory activity of the antirat serum-induced edema in rats at dose of 30 mg/kg at time interval- 1 hr; format: functional; method in brief: as §1
Rattus norvegicus [22] = assay: Tested for acute anti-inflammatory activity of the antirat serum-induced edema in rats at dose of 3 mg/kg at time interval- 0.5 hr; format: functional; method in brief: as §1
Rattus norvegicus [23] = assay: Tested for acute anti-inflammatory activity of carrageenan-induced foot edema in rats at dose of 3 mg/kg at time interval- 1 hr; format: functional
Method in brief: as §1, with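 “2% carrageenan in […]” for “rabbit antirat serum”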

Rattus norvegicus [24] = assay: Tested for acute anti-inflammatory activity of carrageenan-induced foot edema in rats at dose of 30 mg/kg at time interval- 0.5 hr; format: functional
Method in brief: as §1, with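 “2% carrageenan in […]” for “rabbit antirat serum”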

Rattus norvegicus [25] = assay: Tested for acute anti-inflammatory activity of carrageenan-induced foot edema in rats at dose of 100 mg/kg at time interval- 4 hr; format: functional
Method in brief: as §1, with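 “2% carrageenan in […]” for “rabbit antirat serum”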

Rattus norvegicus [26] = assay: Tested for acute anti-inflammatory activity of carrageenan-induced foot edema in rats at dose of 30 mg/kg at time interval- 3h; format: functional
Method in brief: as §1, with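 “2% carrageenan in […]” for “rabbit antirat serum”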

Rattus norvegicus [27] = assay: Tested for acute anti-inflammatory activity of carrageenan-induced foot edema in rats at dose of 30 mg/kg at time interval- 4 hr; format: functional
Method in brief: as §1, with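 “2% carrageenan in […]” for “rabbit antirat serum”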

Rattus norvegicus [28] = assay: Tested for acute anti-inflammatory activity of carrageenan-induced foot edema in rats at dose of 3 mg/kg at time interval- 0.5 hr; format: functional
Method in brief: as §1, with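 “2% carrageenan in […]” for “rabbit antirat serum”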

Rattus norvegicus [29] = assay: Tested for acute anti-inflammatory activity of carrageenan-induced foot edema in rats at dose of 100 mg/kg at time interval- 3h; format: functional
Method in brief: as §1, with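 “2% carrageenan in […]” for “rabbit antirat serum”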

Rattus norvegicus [30] = assay: Tested for acute anti-inflammatory activity of carrageenan-induced foot edema in rats at dose of 3 mg/kg at time interval- 3h; format: functional
Method in brief: as §1, with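 “2% carrageenan in […]” for “rabbit antirat serum”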

Rattus norvegicus [31] = assay: Tested for acute anti-inflammatory activity of the antirat serum-induced edema in rats at dose of 100 mg/kg at time interval- 1 hr; format: functional; method in brief: as §1
Rattus norvegicus [32] = assay: Tested for acute anti-inflammatory activity of carrageenan-induced foot edema in rats at dose of 100 mg/kg at time interval- 1 hr; format: functional
Method in brief: as §1, with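 “2% carrageenan in […]” for “rabbit antirat serum”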

Rattus norvegicus [33] = assay: Tested for acute anti-inflammatory activity of the antirat serum-induced edema in rats at dose of 3 mg/kg at time interval- 4 hr; format: functional; method in brief: as §1
Rattus norvegicus [34] = assay: Tested for acute anti-inflammatory activity of carrageenan-induced foot edema in rats at dose of 3 mg/kg at time interval- 2 hr; format: functional
Method in brief: as §1, with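 “2% carrageenan in […]” for “rabbit antirat serum”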

SMILES: CNc1ccccc1[Se][Se]c1ccccc1NC
- GSH-Px activity [1]: 267
- inhibition [2]: 52%
- GSH-Px activity [3]: 325
- inhibition [4]: 37%

SMILES: CC(=O)c1ccc(N)c([Se][Se]c2cc(C(C)=O)ccc2N)c1
- GSH-Px activity [1]: 238
- inhibition [2]: 100%
- GSH-Px activity [3]: 247
- inhibition [4]: 99%

SMILES: CNc1ccc(C(=O)c2ccccc2)cc1[Se][Se]c1cc(C(=O)c2ccccc2)ccc1NC
- GSH-Px activity [1]: 298
- inhibition [2]: 100%
- GSH-Px activity [3]: 68
- inhibition [4]: 100%

SMILES: Cn1c(=O)[se]c2cc(C(=O)c3ccc(Cl)cc3)ccc21
- GSH-Px activity [1]: 0
- inhibition [2]: -3%
- GSH-Px activity [3]: 0
- inhibition [4]: 2%

SMILES: CCCC(=O)c1ccc2[nH]c(=O)[se]c2c1
- GSH-Px activity [1]: 0
- inhibition [2]: -3%
- GSH-Px activity [3]: 0
- inhibition [4]: -2%

SMILES: Nc1ccc(C(=O)c2ccccc2)cc1[Se][Se]c1cc(C(=O)c2ccccc2)ccc1N
- inhibition in vivo at 30 mg/kg (Rattus norvegicus [5]): -23.4%
- inhibition in vivo at 3 mg/kg (Rattus norvegicus [6]): -3.3%
- inhibition in vivo at 30 mg/kg (Rattus norvegicus [7]): 18.7%
- inhibition in vivo at 30 mg/kg (Rattus norvegicus [8]): 5.5%
- inhibition in vivo at 3 mg/kg (Rattus norvegicus [9]): 18.2%
- inhibition in vivo at 100 mg/kg (Rattus norvegicus [10]): 4.9%
- inhibition in vivo at 100 mg/kg (Rattus norvegicus [11]): -27%
- GSH-Px activity [1]: 300
- inhibition in vivo at 100 mg/kg (Rattus norvegicus [12]): -3.9%
- inhibition in vivo at 30 mg/kg (Rattus norvegicus [13]): 43.3%
- inhibition [2]: 87%
- inhibition in vivo at 100 mg/kg (Rattus norvegicus [14]): -37.5%
- inhibition in vivo at 30 mg/kg (Rattus norvegicus [15]): -3.7%
- inhibition in vivo at 3 mg/kg (Rattus norvegicus [16]): -7.9%
- inhibition in vivo at 3 mg/kg (Rattus norvegicus [17]): 0.2%
- inhibition in vivo at 100 mg/kg (Rattus norvegicus [18]): 2%
- GSH-Px activity [3]: 261
- inhibition in vivo at 100 mg/kg (Rattus norvegicus [19]): 29.2%
- inhibition in vivo at 30 mg/kg (Rattus norvegicus [20]): 0.7%
- inhibition in vivo at 30 mg/kg (Rattus norvegicus [21]): -18.2%
- inhibition in vivo at 3 mg/kg (Rattus norvegicus [22]): -16.8%
- inhibition in vivo at 3 mg/kg (Rattus norvegicus [23]): 39%
- inhibition in vivo at 30 mg/kg (Rattus norvegicus [24]): -20.6%
- inhibition in vivo at 100 mg/kg (Rattus norvegicus [25]): 5%
- inhibition in vivo at 30 mg/kg (Rattus norvegicus [26]): 13.7%
- inhibition in vivo at 30 mg/kg (Rattus norvegicus [27]): 8.5%
- inhibition in vivo at 3 mg/kg (Rattus norvegicus [28]): -33.3%
- inhibition in vivo at 100 mg/kg (Rattus norvegicus [29]): 9.2%
- inhibition in vivo at 3 mg/kg (Rattus norvegicus [30]): 32.9%
- inhibition in vivo at 100 mg/kg (Rattus norvegicus [31]): 7.2%
- inhibition in vivo at 100 mg/kg (Rattus norvegicus [32]): 40.4%
- inhibition [4]: 95%
- inhibition in vivo at 3 mg/kg (Rattus norvegicus [33]): 4.8%
- inhibition in vivo at 3 mg/kg (Rattus norvegicus [34]): 45%

Reference: ChEMBL document CHEMBL1127451, “Benzoselenazolinone derivatives designed to be glutathione peroxidase mimetics feature inhibition of cyclooxygenase/5-lipoxygenase pathways and anti-inflammatory activity” (1994)
